# GPR7 antagonist = blocks human GPR7 receptor signaling; GPR7-expressing cells, fluorescence antagonist assay; inhibition, % at 4.4 µM; hit rate 1.1% among 290,000; AID 1861; in the data active = inhibition above about 16%, passing the limit was not always enough;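 note: cells stimulated with the agonist NPW; 0% = agonist with vehicle and 100% = vehicle without agonist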
# T cell modulator = T cell immune modulators affecting CD8 T cell-vesicle binding. 2C CD8+ T cell-vesicle binding, flow cytometry; hits give low values. AID 2052. hit rate 0.068% among 330,000. response (vesicle binding), % at 7 µM;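 active = response, share of CD8 T cells binding vesicles, and their 90th percentile fluorescence all below set limits, cut at about 80% in these data, passing the limit was not always enough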;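 note: values below 100% mean blocked vesicle binding to the CD8+ T cells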
#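 incubation = binding step 1.5 h, 37 °C, antibody labelling 20 min, ice | test system = 2C mouse CD8+ T cells | read-out basis = percent CD8+ FL2 mean versus row control | controls = Peptide-free naked vesicles (low) and QL9 vesicles with 0.7% DMSO vehicle (high) | detection = flow cytometry of vesicle-bound cells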
# DSG3 Ab inh = human desmoglein-3 autoantibody binding inhibition; binding (percent of control), % at 10 µM; hit rate 0.48% among 310,000; DSG3-coupled beads, scFv-anti-DSG3-GFP binding, flow cytometry; hits give low values; P32926; AID 588358;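 active = binding more than 3 SD below its plate's average and above zero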;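 note: hits lower antibody fragment binding to DSG3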
# p-CIP stab down = compounds decreasing mouse p/CIP protein stability; decrease of EGFP signal, % at 10 µM; F442A p/CIP-EGFP cells, EGFP fluorescence, 16 h; Q05BA5; hit rate 0.01% among 290,000;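 active = EGFP signal decrease of at least 30% at 10 µM or well 3 SD below plate mean, unless failing retest; inactive = the rest, including hits failing retest or dose response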
# CHT block = inhibits the human high affinity choline transporter; CHT-expressing cells, membrane potential dye, choline response; hits give low values; B-score at 10 µM; hit rate 0.86% among 310,000; AID 488975;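 active = B-score over 3 SD under the library average, and starting fluorescence ratio not unusually high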;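 note: choline stimulus applied at its EC90 after an EC20 pre-addition; B-score computed on integrated fluorescence ratio after choline addition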
# CHT PAM = allosterically activates the human high affinity choline transporter | hit rate 0.49% among 310,000 | CHT-expressing cells, membrane potential dye, choline EC20; hits give high values; LV-AA mutant CHT in HEK293 cells | B-score at 10 µM | Q9GZV3;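 active = initial fluorescence not abnormally high and integrated response B-score, plate-corrected, over 3 SD above library mean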
# CHT inh conf = confirmation of human choline transporter CHT inhibitors; shares compounds with CHT block; CHT-expressing cells, choline membrane potential dye; LV-to-AA substituted CHT, HEK293 cells; CHT activity remaining % of control (hits give low values), % at 10 µM; hit rate 70% among 2,400;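 active = choline transporter activity left, mean of duplicates at 10 µM, below buffer-only control mean minus 3 SD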;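 note: depolarization triggered by choline at its EC90 following an EC20 pre-addition; 0% = hemicholinium-3 full block and 100% = buffer-only control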
# HEK293 MPD ctr = CHT inhibitor counter-screen hit in parental HEK293 cells; shares compounds with CHT block; membrane potential dye, choline response; active = decrease or increase beyond buffer ±3SD; membrane potential ratio readout (active if shifted either direction beyond buffer ±3SD; no single direction) at 10 µM; hit rate 4% among 2,400;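 note: parental cells lack the transporter so any hit is non-specific; ratio is peak minus trough fluorescence over baseline after EC90 choline challenge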
# Numbers without * were called inactive; i = inactive; . = no result given. An excerpt weighted towards active compounds, which were near 2.3% of everything screened.
SMILES,GPR7 antagonist,T cell modulator,DSG3 Ab inh,p-CIP stab down,CHT block,CHT PAM,CHT inh conf,HEK293 MPD ctr
CC1CCC(NC(=O)c2ccc(CS(=O)(=O)Cc3ccccc3F)o2)CC1 (centres undefined),-10.1,241.3,102.2,-7.0,-5.37*,i,41.0%*,i
OC(CNCC#Cc1ccccc1)c1ccccc1 (centres undefined),-15.1,123.0,92.2,-16.9,-6.84*,i,52.4%*,i
CCN1CCN(CC(=O)Nc2ccc(S(=O)(=O)N3C(C)CCCC3C)cc2)CC1 (centres undefined),22.4,818.5,126.1,4.9,-5.83*,i,25.4%*,i
O=C(N/N=C/C=C/c1ccccc1[N+](=O)[O-])c1cc(-c2cccnc2)nc2ccccc12,-4.7,426.9,94.9,2.5,-9.2*,i,i,i
Cn1c(CNC(=O)CNC(=O)c2cccc(Cl)c2)cc(=O)n(C)c1=O,9.2,281.0,.,-8.0,i,i,.,.
CCOC(=O)C1(Cc2ccc(OC)cc2)CCN(C(=O)c2csc(C)n2)CC1,-0.8,185.2,97.4,-8.6,i,i,.,.
CC(=O)OC1CC2(C)C(=O)CCC2C2CCc3cc(O)ccc3C12 (centres undefined),0.5,243.7,102.2,-7.6,-8.13*,i,28.4%*,i
CC12CC(c3ccccc3O1)C(C(=O)NCc1ccccc1)C(=O)N2 (centres undefined),-15.9,605.6,100.0,-18.0,i,i,.,.
C=CCn1c(NC(=O)c2ccccc2Cl)c(C#N)c2nc3ccccc3nc21,1.1,122.6,95.9,4.3,-5.8*,i,i,i
O=C(COc1ccc(Cl)cc1)N1CCN(S(=O)(=O)c2cc(F)ccc2F)CC1,.,.,112.8,.,.,.,.,.
COc1ccc(-n2c(=O)c3c4c(sc3n3c(C)nnc23)CCCC4)cc1,2.1,.,.,.,.,.,.,.
CC(NCc1ccc(F)cc1)C(=O)Nc1cc(S(=O)(=O)N2CCCCC2)ccc1Cl (centres undefined),-4.1,227.0,99.6,-1.8,-5.77*,i,50.3%*,i
Cc1cccc(N/C=C/C(=C(C#N)C#N)N(C)C)c1,-11.8,430.9,126.0,4.6,i,i,.,.
CCN(CC(=O)NCc1cccs1)S(=O)(=O)c1ccccc1Cl,.,256.2,102.4,.,i,i,.,.
O=C(CSc1nnnn1C1CCCC1)NCc1ccccc1,4.0,139.7,99.5,-1.9,i,i,.,.
C[C@@H]1CN([C@@H](C)CO)C(=O)c2cc(Br)cnc2O[C@H]1CN(C)C(=O)c1ccncc1,.,.,98.8,.,.,.,.,.
COc1ccc(OCC(=O)NC(=S)Nc2ccccc2F)cc1,-2.4,223.6,102.2,8.0,-5.23*,i,59.5%*,i
CCCC(=O)Oc1ccc(N(C(=O)CCC)S(=O)(=O)c2cccs2)cc1,1.1,225.5,103.9,-11.4,-5.73*,i,i,i
COCCNC(=S)N(C)[C@H]1C[C@H]2c3cc(N4CCN(C)CC4)ccc3CCN2C(=O)[C@H]1[C@H](C)O,.,.,105.0,.,.,.,.,.
CC(=O)N(c1ccccc1)c1nc(/C=C/C(=O)Nc2c(C)cc(C)cc2C)cs1,-7.6,229.5,104.8,0.3,-5.28*,i,i,i
COC(=O)c1ccc(O)c(Sc2cc(C(=O)OC)ccc2O)c1,-11.3,791.9,89.2,-14.3,-5.25*,i,i,i
CCSCCOC(=O)C1=C(C)NC(=O)NC1c1cc(OC)ccc1OC (centres undefined),-14.7,301.5,91.4,1.9,i,i,.,.
CN(C)CCCN(C(=O)c1ccc2ccccc2c1)c1nc2cc3c(cc2s1)OCO3,6.8,336.1,.,-8.9,i,i,.,.
COc1ccc(C(c2nnnn2C2CCCC2)N2CCC(C)CC2)c(OC)c1 (centres undefined),4.4,239.3,97.8,-11.6,i,i,.,.
COc1cc(C)ccc1OCC(=O)OCC(=O)c1[nH]c(C)c(C(C)=O)c1C,.,788.7,96.3,.,.,.,.,.
SMILES,GPR7 antagonist,T cell modulator,DSG3 Ab inh,p-CIP stab down,CHT block,CHT PAM,CHT inh conf,HEK293 MPD ctr
CC(C)n1c(=S)[nH]c2cc(Cl)ccc21,-6.7,167.5,112.0,-12.1,-6.88*,i,51.8%*,i
CCOC(=O)C1CCN(c2c(NCCC(C)C)c(=O)c2=O)CC1,-1.4,205.5,88.2,0.5,-6.43*,i,i,i
CC[C@@H](C)C(NC(=O)OC(C)(C)C)c1cn([C@@H](CCCCNC(=O)OC(C)(C)C)C(=O)N2CCN(C(=O)OC(C)(C)C)CC2)nn1 (some centres undefined),-8.3,244.4,105.8,-7.6,-10.8*,i,i,i
O=C(O)c1ccccc1NS(=O)(=O)c1cccc(-n2sc3ccccc3c2=O)c1,-7.7,180.0,46.2*,2.8,-6.38*,i,22.1%*,i
O=C(c1ccc2ccccc2c1)c1cccc(F)c1C(=O)O,.,.,107.7,.,.,.,.,.
COCCCn1c(SCC(=O)Nc2sc3c(c2C#N)CCCC3)nnc1-c1ccncc1,-11.0,298.5,103.6,-4.8,-5.45*,i,62.2%*,i
Cc1cccc(-c2nc(CN3CCCC(C(=O)NC4CCCCC4)C3)c(C)o2)c1 (centres undefined),-8.1,462.2,.,-12.1,-5.75*,i,i,i
COC(=O)C(Oc1ccc2c(-c3ccc(OC)cc3)cc(=O)oc2c1)c1ccccc1 (centres undefined),-3.4,627.9,100.0,-15.4,-6.17*,i,i,i
O=C1CC(N2CCN(S(=O)(=O)c3ccccc3F)CC2)C(=O)N1c1ccccc1F (centres undefined),.,.,98.7,.,.,.,.,.
O=C(CCCn1c(=O)c2ccccc2n(Cc2cccc(F)c2)c1=O)NC1CCN(Cc2ccccc2)CC1,-8.4,153.6,.,3.9,i,i,.,.
O=C(CN1CCN(C(=O)c2ccco2)CC1)Nc1cc(S(=O)(=O)N2CCCC2)ccc1Cl,.,.,112.2,.,.,.,.,.
O=C(Nc1cccc(S(=O)(=O)NC2=NCCC2)c1)c1cc(Cl)ccc1[N+](=O)[O-],.,163.2,96.1,.,-6.78*,i,20.6%*,i
Cc1ccc(S(=O)(=O)N(C)C[C@H]2OCCCC[C@@H](C)Oc3ccc(NC(=O)Cc4ccccc4)cc3C(=O)N([C@H](C)CO)C[C@@H]2C)cc1,.,.,109.7,.,.,.,.,.
c1ccc(CN2CCC3CC2c2cc(N4CCOCC4)ccc23)cc1 (centres undefined),.,.,101.9,.,.,.,.,.
Cc1ccc(S(=O)(=O)N2CCCCC2)cc1C(=O)OC(C)C(=O)NC1CCCCC1C (centres undefined),.,.,86.2,.,.,.,.,.

# Screening results (PubChem BioAssay)
